ChEMBL document CHEMBL4251693, “Indolylmaleimide Derivative IM-17 Shows Cardioprotective Effects in Ischemia-Reperfusion Injury” (ACS Med Chem Lett, 2018)
Activity calls are given as the source filed them. The rule behind the calls is not given here.

Columns and labels:
HL-60 [1] = experiment: Cytoprotective activity against H2O2-induced necrosis in human HL60 cells assessed as increase in cell viability at 10 uM incubated for 1 hr followed by H2O2 stimulation measured after 4 hrs in presence of caspase inhibitor Z-VAD by Alamar blue assay; format: functional, cell-based
Procedure, shortened: (§1)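 HL-60 cells exposed to low-level H2O2 (30 μM, 4 h) with or without test agent (10 μM) or Z-VAD (100 μM). Viability read by AlamarBlue; morphology by phase-contrast imaging.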

HL-60 [2] = experiment: Cytoprotective activity against TBHP-induced necrosis in human HL60 cells assessed as increase in cell viability at 10 uM incubated for 1 hr followed by TBHP stimulation measured after 3 hrs by Alamar blue assay; format: functional, cell-based
Procedure, shortened: (§2)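 HL-60 cells given a death inducer with or without test agent (10 μM) or Z-VAD (100 μM). Inducers were actinomycin D 1 μM for 6 h, camptothecin 1 μM for 6 h, etoposide 100 μM for 4 h, FasL 100 ng/mL for 18 h, H2O2 100 μM for 3 h, and TBHP 30 μM for 3 h. Viability read by AlamarBlue.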

HL-60 [3] = experiment: Cytoprotective activity against H2O2-induced necrosis in human HL60 cells assessed as increase in cell viability at 10 uM incubated for 1 hr followed by H2O2 stimulation measured after 3 hrs by Alamar blue assay; format: functional, cell-based; procedure, shortened: as §2
HL-60 [4] = experiment: Cytoprotective activity against actinomycin D-induced apoptosis in human HL60 cells assessed as increase in cell viability at 10 uM incubated for 1 hr followed by actinomycin D stimulation measured after 6 hrs by Alamar blue assay; format: functional, cell-based; procedure, shortened: as §2
HL-60 [5] = experiment: Cytoprotective activity against camptothecin-induced apoptosis in human HL60 cells assessed as increase in cell viability at 10 uM incubated for 1 hr followed by camptothecin stimulation measured after 6 hrs by Alamar blue assay; format: functional, cell-based; procedure, shortened: as §2
HL-60 [6] = experiment: Cytoprotective activity against etoposide-induced apoptosis in human HL60 cells assessed as increase in cell viability at 10 uM incubated for 1 hr followed by etoposide stimulation measured after 4 hrs by Alamar blue assay; format: functional, cell-based; procedure, shortened: as §2
HL-60 [7] = experiment: Cytoprotective activity against Fas ligand-induced apoptosis in human HL60 cells assessed as increase in cell viability at 10 uM incubated for 1 hr followed by Fas ligand stimulation measured after 18 hrs by Alamar blue assay; format: functional, cell-based; procedure, shortened: as §2
HL-60 [8] = experiment: Cytoprotective activity against H2O2-induced necrosis in human HL60 cells assessed as increase in cell viability at 10 uM incubated for 1 hr followed by H2O2 stimulation measured after 4 hrs by Alamar blue assay; format: functional, cell-based; procedure, shortened: as §1
HL-60 [9] = experiment: Cytoprotective activity against H2O2-induced apoptosis in human HL60 cells assessed as increase in cell viability at 10 uM incubated for 1 hr followed by H2O2 stimulation measured after 4 hrs in presence of caspase inhibitor Z-VAD by Alamar blue assay; format: functional, cell-based; procedure, shortened: as §1
HL-60 [10] = experiment: Cytoprotective activity against H2O2-induced necrosis in human HL60 cells assessed as increase in cell viability at 10 uM incubated for 1 hr followed by H2O2 stimulation measured after 4 hrs by phase contrast microscopy; format: functional, cell-based; procedure, shortened: as §1
HL-60 [11] = experiment: Cytoprotective activity against H2O2-induced necrosis in human HL60 cells assessed as increase in cell viability at 10 uM incubated for 1 hr followed by H2O2 stimulation measured after 4 hrs in presence of caspase inhibitor Z-VAD by phase contrast microscopy; format: functional, cell-based; procedure, shortened: as §1
HL-60 [12] = experiment: Cytoprotective activity against H2O2-induced apoptosis in human HL60 cells assessed as increase in cell viability at 10 uM incubated for 1 hr followed by H2O2 stimulation measured after 4 hrs in presence of caspase inhibitor Z-VAD by phase contrast microscopy; format: functional, cell-based; procedure, shortened: as §1
Jurkat [13] = experiment: Cytoprotective activity against FasL-induced necroptosis in human Jurkat cells assessed as increase in cell viability at 10 uM incubated for 1 hr followed by FasL stimulation measured after 20 hrs by Alamar blue assay; format: functional, cell-based
Procedure, shortened: (§3)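 Jurkat necroptosis induced with FasL (100 ng/mL, 20 h) together with Z-VAD (100 μM) or cycloheximide (5 μM). Test agents were run at 10 μM alongside a necroptosis inhibitor at 30 μM. Viability read by AlamarBlue; morphology examined by phase-contrast imaging.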

Jurkat [14] = experiment: Cytoprotective activity against CHX-induced necroptosis in human Jurkat cells assessed as increase in cell viability at 10 uM incubated for 1 hr followed by CHX stimulation by Alamar blue assay; format: functional, cell-based; procedure, shortened: as §3
Jurkat [15] = experiment: Cytoprotective activity against Z-VAD-induced necroptosis in human Jurkat cells assessed as increase in cell viability at 10 uM incubated for 1 hr followed by Z-VAD stimulation by Alamar blue assay; format: functional, cell-based; procedure, shortened: as §3
Jurkat [16] = experiment: Cytoprotective activity against FasL-induced apoptosis in human Jurkat cells assessed as increase in cell viability at 10 uM incubated for 1 hr followed by FasL stimulation measured after 18 hrs by Alamar blue assay; format: functional, cell-based
Procedure, shortened: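 Jurkat cells exposed to FasL (100 ng/mL, 18 h) with or without test agent (10 μM) or Z-VAD (100 μM). Viability measured by AlamarBlue and morphology by phase-contrast imaging.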

Jurkat [17] = experiment: Cytoprotective activity against FasL-induced necroptosis in human Jurkat cells assessed as increase in cell viability at 10 uM incubated for 1 hr followed by FasL stimulation measured after 20 hrs by phase contrast microscopy; format: functional, cell-based; procedure, shortened: as §3
Jurkat [18] = experiment: Cytoprotective activity against CHX-induced necroptosis in human Jurkat cells assessed as increase in cell viability at 10 uM incubated for 1 hr followed by CHX stimulation by phase contrast microscopy; format: functional, cell-based; procedure, shortened: as §3
Jurkat [19] = experiment: Cytoprotective activity against Z-VAD-induced necroptosis in human Jurkat cells assessed as increase in cell viability at 10 uM incubated for 1 hr followed by Z-VAD stimulation by phase contrast microscopy; format: functional, cell-based; procedure, shortened: as §3
HL-60 [20] = experiment: Cytoprotective activity against H2O2-induced necrosis in human HL60 cells incubated for 1 hr followed by H2O2 stimulation by LDH release assay; format: functional, cell-based; settings: HL-60, 1 h
Procedure, shortened: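 Necrosis of HL-60 cells induced by H2O2 and quantified as lactate dehydrogenase release from the cytosol; IC50 derived.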

[21] = Stability in rat liver S9 fraction at 5 uM after 30 mins by HPLC method; format: ADME, subcellular; settings: s9, 0.5 h
H9c2 [22] = experiment: Cytoprotective activity against TBHP-induced necrosis in rat H9c2 cells incubated for 4 hrs by LDH release assay; format: functional, cell-based; settings: H9c2, 4 h
Procedure, shortened: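 Rat cardiomyoblast H9c2 cells treated with TBHP (300 μM) with or without test compound; necrotic cell death quantified by LDH release assay.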

H9c2 [23] = experiment: Cytotoxicity against rat H9c2 cells at 30 uM; format: cell-based; settings: h9c2, 30 µM
[24] = Solubility of the compound in water; format: physicochemical; settings: buffer

- Stability [21]: Unstable
- solubility [24]: Insoluble
SMILES: CCCCCNC1=C(c2cn(C)c3ccccc23)C(=O)N(C)C1=O
- Activity (HL-60 [1]): Active
- Activity (HL-60 [2]): Active
- Activity (HL-60 [3]): Active
- Activity (HL-60 [4]): inactive
- Activity (HL-60 [5]): inactive
- Activity (HL-60 [6]): inactive
- Activity (HL-60 [7]): inactive
- Activity (HL-60 [8]): Active
- Activity (HL-60 [9]): Active
- Activity (HL-60 [10]): Active
- Activity (HL-60 [11]): Active
- Activity (HL-60 [12]): Active
- Activity (Jurkat [13]): inactive
- Activity (Jurkat [14]): inactive
- Activity (Jurkat [15]): inactive
- Activity (Jurkat [16]): inactive
- Activity (Jurkat [17]): inactive
- Activity (Jurkat [18]): inactive
- Activity (Jurkat [19]): inactive
- IC50 (HL-60 [20]): 0.25 µM
- IC50 (H9c2 [22]): 3.9 µM
- Activity (H9c2 [23]): Non-Toxic
